Reference: ChEMBL document CHEMBL1145333, “Low molecular weight activated protein C inhibitors as a potential treatment for hemophilic disorders” (J Med Chem, 2006)

Assays:
[1] = molecular target: Vitamin K-dependent protein C (Homo sapiens, UniProt P04070); test: Inhibition of human aPC
[2] = molecular target: Prothrombin (Homo sapiens, UniProt P00734); test: Inhibition of human thrombin activity
Outline: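 Thrombin counterscreen using its natural substrate, fibrinogen. Result expressed as an IC50.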

[3] = organism: Homo sapiens; test: Increase in thrombin generation in human moderate hemophilia A platelet poor plasma by thrombogram assay at 10 uM; format: functional; details: in the assay text read “10 nM” for “10 uM”
Outline: (§1)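 Calibrated automated thrombogram in human moderate hemophilia A platelet-poor plasma (FVIII < 5%). Thrombin generation triggered via the intrinsic coagulation pathway. Inhibitor incubated in the plasma at 10 and 20 nM alongside a 0 nM control. Read-out is the thrombin generation curve and its peak thrombin level (nM).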

[4] = organism: Homo sapiens; test: Increase in thrombin generation in human moderate hemophilia A pooled poor platelet plasma by thrombogram assay at 20 uM; format: functional; details: in the assay text read “20 nM” for “20 uM”; outline: as §1
[5] = organism: Homo sapiens; test: Increase in thrombin generation in human severe hemophilia A pooled poor platelet plasma at 20 nM relative to control by thrombogram assay

Chain of Vitamin K-dependent protein C (P04070 43-197 limits assumed): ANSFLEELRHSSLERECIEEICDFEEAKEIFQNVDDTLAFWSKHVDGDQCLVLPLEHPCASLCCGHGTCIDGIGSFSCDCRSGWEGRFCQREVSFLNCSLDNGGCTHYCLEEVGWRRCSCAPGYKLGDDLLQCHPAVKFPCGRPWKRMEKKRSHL
Chain of Vitamin K-dependent protein C (P04070 212-461 limits assumed): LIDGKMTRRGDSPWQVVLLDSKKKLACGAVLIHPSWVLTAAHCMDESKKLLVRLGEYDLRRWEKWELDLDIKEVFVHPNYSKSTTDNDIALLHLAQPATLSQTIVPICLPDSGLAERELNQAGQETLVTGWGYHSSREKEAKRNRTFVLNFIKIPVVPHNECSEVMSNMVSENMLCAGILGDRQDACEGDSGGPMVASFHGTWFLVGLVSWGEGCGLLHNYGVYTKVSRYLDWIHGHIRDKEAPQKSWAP

IC50 [1] [µM]	IC50 [2] [µM]	SMILES	Activity [3] [nM]	Activity [4] [nM]	Activity [5] [nM]
0.1	1.25	N=C(N)c1ccc(CNC(=O)C2(NC(=O)[C@@H](CC3CCCCC3)NCC(=O)O)Cc3ccccc3C2)cc1			
> 33		CC(C)[C@@H](NCC(=O)O)C(=O)N[C@H](C(=O)NCc1ccc(C(=N)N)cc1)C(c1ccccc1)c1ccccc1			
0.71	13.3	CC(C)[C@@H](NCC(=O)O)C(=O)N[C@@H](Cc1ccccc1)C(=O)NCc1ccc(C(=N)N)cc1			
2.04	300	CC[C@@H](NCC(=O)O)C(=O)NC1(C(=O)NCc2ccc(C(=N)N)cc2)Cc2ccccc2C1			
3.83	300	CC(C)(C)[C@@H](NCC(=O)O)C(=O)NC1(C(=O)NCc2ccc(C(=N)N)cc2)Cc2ccccc2C1			
9.28	> 300	CC(C)[C@@H](NCC(=O)O)C(=O)NC1(C(=O)NCc2ccc(C(=N)N)cc2)Cc2cc3ccccc3cc2C1			
11.3	10	N=C(N)c1ccc(CNC(=O)C2(NC(=O)[C@@H](Cc3ccccc3)NCC(=O)O)Cc3ccccc3C2)cc1			
> 33	> 33	N=C(N)c1ccc(CNC(=O)C2(NC(=O)[C@@H](NCC(=O)O)C3CCCCC3)Cc3ccccc3C2)cc1			
> 33	100	N=C(N)c1ccc(CNC(=O)C2(NC(=O)CNCC(=O)O)Cc3ccccc3C2)cc1			
	47	N=C(N)c1ccc(CNC(=O)C2(NC(=O)[C@H](NCC(=O)O)C3CCCCC3)Cc3ccccc3C2)cc1	160	160	201
0.43	> 300	CC(C)[C@@H](NCC(=O)O)C(=O)NC1(C(=O)NCc2ccc(C(=N)N)cc2)Cc2cccc3cccc(c23)C1			
1.12	85	CCC(C)[C@@H](NCC(=O)O)C(=O)NC1(C(=O)NCc2ccc(C(=N)N)cc2)Cc2ccccc2C1 (some centres undefined)			
0.25	0.77	CC(C)[C@@H](NCC(=O)O)C(=O)NC1(C(=O)NCc2ccc(C(=N)N)cc2)Cc2ccc3ccccc3c2C1 (some centres undefined)			
44	> 300	CC(C)(NCC(=O)O)C(=O)NC1(C(=O)NCc2ccc(C(=N)N)cc2)Cc2ccccc2C1			
53	4.4	N=C(N)c1ccc(CNC(=O)C2(NC(=O)C3(NCC(=O)O)CCCC3)Cc3ccccc3C2)cc1			
9.08	33	C[C@@H](NCC(=O)O)C(=O)NC1(C(=O)NCc2ccc(C(=N)N)cc2)Cc2ccccc2C1			
0.75	> 33	CC(C)C[C@@H](NCC(=O)O)C(=O)NC1(C(=O)NCc2ccc(C(=N)N)cc2)Cc2ccccc2C1			
12.7	> 300	CC(C)[C@@H](NCC(=O)O)C(=O)NC1(C(=O)NCc2ccc(C(=N)N)cc2)Cc2ccccc2-c2ccccc2C1			
10.9	> 33	COc1cc2c(cc1OC)CC(NC(=O)[C@H](NCC(=O)O)C(C)C)(C(=O)NCc1ccc(C(=N)N)cc1)C2			
0.35	> 33	CC(C)[C@@H](NCC(=O)O)C(=O)N[C@H](C(=O)NCc1ccc(C(=N)N)cc1)C1Cc2ccccc2C1			
0.8	> 300	CC(C)[C@@H](NCC(=O)O)C(=O)NC1(C(=O)NCc2ccc(C(=N)N)cc2)Cc2ccccc2C1			
1.7	100	CC(C)[C@@H](NCC(=O)O)C(=O)NC1(C(=O)NCc2ccc(C(=N)N)cc2)Cc2ccncc2C1 (some centres undefined)			
1.07	300	CC(C)[C@@H](NCC(=O)O)C(=O)NC1(C(=O)NCc2ccc(C(=N)N)cc2)Cc2cccnc2C1 (single isomer, unassigned; diastereomer 1)			
1.14	300	CC(C)[C@@H](NCC(=O)O)C(=O)NC1(C(=O)NCc2ccc(C(=N)N)cc2)Cc2cccnc2C1 (single isomer, unassigned; diastereomer 2)			
